Results on one compound are retold here after ChEMBL document CHEMBL4428023, “1,4-Dihydropyridines Active on the SIRT1/AMPK Pathway Ameliorate Skin Repair and Mitochondrial Function and Exhibit Inhibition of Proliferation in Cancer Cells” (J Med Chem, 2016).

Assay [1] deals with 3',5'-cyclic-AMP phosphodiesterase 4D (Homo sapiens) (UniProt Q08499). Put plainly: Inhibition of recombinant human PDE4D assessed as phosphate release using cAMP as substrate at 50 uM after 60 mins by malachite green assay. The procedure, abridged:
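Recombinant human PDE4D (20 mU) in 10 mM Tris-HCl pH 7.4 with cAMP substrate. Compounds at 50 µM in DMSO; rolipram 10 µM as positive control. Incubated 60 min at 37 °C, then phosphate release measured by malachite green absorbance at 620 nm. Mean of three determinations.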

For assay [2], the system named is HaCaT. Put plainly: Activation of AMPK/SIRT1 in human HaCaT cells assessed as nitric oxide production at 1 uM incubated for 1 hr by DAF-2D staining-based fluorescence assay. The assay is classed as cell-based. An outline of the steps:
(§1)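 HaCaT keratinocytes grown in DMEM with 10% FBS and antibiotics. Cells treated 1 h (single-point 1 µM; dose-response at 5, 25, 50 µM). 5 µM DAF-2D added to complete medium. Cells then washed in PBS, trypsinized and analysed by flow cytometry for DAF fluorescence (ex 485/em 538 nm). Read-out is % DAF-positive cells relative to DMSO control.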

The subject of assay [3] is HaCaT. Put plainly: Activation of AMPK/SIRT1 in human HaCaT cells assessed as nitric oxide production incubated for 1 hr by DAF-2D staining-based fluorescence assay. The assay is classed as cell-based. An outline of the steps:
as §1

The subject of assay [4] is Mus musculus. Put plainly: Wound healing activity in CD1 mouse assessed as decrease in epithelial gap at 1 uM administered topically on wound everyday for 14 days by biopsy punch assay. Format: functional, organism-based. An outline of the steps:
(§2)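 Male CD1 mice, 8 weeks old, anaesthetized i.p. with medetomidine 1 mg/kg plus ketamine 75 mg/kg, then biopsy-punch wounded. Compound (1 µM) in 20 µL saline applied directly to the wound daily for 14 days; solvent-treated group as control. Epithelial gap and % wound closure followed over time.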

The subject of assay [5] is Mus musculus. As to the kind of experiment: Wound healing activity in CD1 mouse assessed as increased wound closure at 1 uM administered topically on wound everyday for 14 days by biopsy punch assay. Format: functional, organism-based. The procedure, abridged: as §2
In assay [6] the test system is M14. Put plainly: Antiproliferative activity against human M14 cells assessed as cell viability after 72 hrs by MTT assay. The assay is classed as functional, cell-based. Conditions: M14, 72 h. The procedure, abridged: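 Cells grown in RPMI with 10% fetal calf serum and penicillin, seeded in sextuplicate at 3 × 10^3 cells/well. After 24 h, cells were exposed 72 h to 5–200 µM. Viability was measured by MTT and expressed as treated/untreated × 100. IC50 was calculated from three independent experiments, reported as mean ± SD.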

The target in assay [7] is T1, NAD-dependent protein deacetylase sirtuin-1 (Homo sapiens) (UniProt Q96EB6).
T1 sequence (whole entry): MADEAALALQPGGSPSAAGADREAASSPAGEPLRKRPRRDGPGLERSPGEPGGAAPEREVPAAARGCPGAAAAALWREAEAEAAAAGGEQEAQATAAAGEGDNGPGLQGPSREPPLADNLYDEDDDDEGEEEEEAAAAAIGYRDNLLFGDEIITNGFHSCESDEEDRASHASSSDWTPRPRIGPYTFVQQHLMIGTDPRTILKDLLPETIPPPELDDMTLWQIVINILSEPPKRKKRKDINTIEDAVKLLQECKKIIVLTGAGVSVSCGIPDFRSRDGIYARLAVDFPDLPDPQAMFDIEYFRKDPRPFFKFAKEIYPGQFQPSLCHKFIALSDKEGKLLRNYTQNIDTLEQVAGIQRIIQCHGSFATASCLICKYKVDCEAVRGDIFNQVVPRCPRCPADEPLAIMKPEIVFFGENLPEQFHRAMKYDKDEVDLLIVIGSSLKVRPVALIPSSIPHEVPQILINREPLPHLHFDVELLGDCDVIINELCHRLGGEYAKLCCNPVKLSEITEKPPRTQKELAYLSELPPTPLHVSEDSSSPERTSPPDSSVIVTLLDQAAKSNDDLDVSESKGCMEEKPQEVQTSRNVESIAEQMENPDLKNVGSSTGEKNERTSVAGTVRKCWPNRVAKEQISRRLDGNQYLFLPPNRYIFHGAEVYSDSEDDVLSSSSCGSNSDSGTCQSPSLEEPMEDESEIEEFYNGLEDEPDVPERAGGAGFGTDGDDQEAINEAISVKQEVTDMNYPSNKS
As to the kind of experiment: Activation of full-length GST-tagged recombinant human SIRT1 assessed as enzyme activity obtained with subtraction of intrinsic fluorescence using p53-based untagged peptide as substrate at 50 uM after 30 mins by SIRTainty assay.

Active and inactive are the calls of the source. The rule behind the calls is not given here.

Chain of 3',5'-cyclic-AMP phosphodiesterase 4D (Homo sapiens) (Q08499 whole entry): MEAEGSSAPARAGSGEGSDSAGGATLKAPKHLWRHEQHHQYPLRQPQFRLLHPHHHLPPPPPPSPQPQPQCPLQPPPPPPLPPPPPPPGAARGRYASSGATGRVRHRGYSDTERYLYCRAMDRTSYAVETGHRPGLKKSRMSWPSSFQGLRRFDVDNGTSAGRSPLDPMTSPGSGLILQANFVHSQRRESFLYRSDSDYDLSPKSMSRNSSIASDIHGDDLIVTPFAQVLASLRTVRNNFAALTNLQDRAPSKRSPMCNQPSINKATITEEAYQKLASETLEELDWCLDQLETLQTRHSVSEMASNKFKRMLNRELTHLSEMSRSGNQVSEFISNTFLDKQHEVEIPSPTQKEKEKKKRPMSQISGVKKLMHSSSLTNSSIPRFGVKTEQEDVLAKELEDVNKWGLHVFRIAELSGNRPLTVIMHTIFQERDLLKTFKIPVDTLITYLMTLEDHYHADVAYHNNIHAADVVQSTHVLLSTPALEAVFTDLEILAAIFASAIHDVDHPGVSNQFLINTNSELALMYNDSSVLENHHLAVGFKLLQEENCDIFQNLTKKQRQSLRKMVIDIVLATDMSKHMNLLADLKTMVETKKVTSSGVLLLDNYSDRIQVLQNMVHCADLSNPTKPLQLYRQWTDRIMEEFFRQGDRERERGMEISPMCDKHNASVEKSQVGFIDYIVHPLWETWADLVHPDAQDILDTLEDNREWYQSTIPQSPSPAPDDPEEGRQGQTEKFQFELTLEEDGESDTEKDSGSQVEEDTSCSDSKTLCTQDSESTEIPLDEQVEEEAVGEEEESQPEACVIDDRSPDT

For `CCOC(=O)C1=CN(C(=O)c2ccccc2)C=C(C(=O)OCC)C1c1ccccc1`, in assay [1], the inhibition result is “inactive”. Moreover, the result in assay [2], in assay [4] and in assay [5] was Active. In addition, the values for the Activity result in assay [3] and in assay [7] were “Dose-dependent effect” and 153%, respectively. In assay [6], the IC50 turned out to be 153 µM.
